Bioassay records (PubChem BioAssay)
This is a sample that favours compounds with a hit; in the whole collection about 4.3% have one here.
m5-HT2A agonist – mouse Htr2a agonists via beta-arrestin recruitment, primary screen, cell-based, luminescence; 5-hydroxytryptamine receptor 2A (Mus musculus), P35363; CHO-K1 mHTR2A beta-arrestin complementation; percent of 30 µM serotonin response; activation, % at 7.6 µM; 0.66% of 360,000 active; AID 624169, 2012;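 active means activation above a run cutoff, the mean activation of all tested compounds plus 3 SD, cut at about 14% in these data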;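 further: 0% = plate median of compound wells and 100% = 30 µM serotonin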
Beta2AR agonist – beta2AR agonists driving receptor internalization, primary screen, cell-based, FAP fluorogen, flow cytometry; Beta-2 adrenergic receptor (Homo sapiens), P07550; Am2.2-beta2AR cells; response, % (concentration not given with the values); 0.43% of 340,000 active;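 active means response above a set limit, near 3 SD of response in nonfluorescent compounds, cut at about 42% in these data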
MC4R antag cAMP – MC4R antagonists of cAMP signaling, primary screen, cell-based, TR-FRET, antagonist arm of biased-ligand search | Melanocortin receptor 4 (Homo sapiens), P32245 | MC4R-expressing cells, MTII-stimulated cAMP, LANCE TR-FRET | inhibition, % at 6.5 µM | 0.48% of 360,000 active | AID 540295, 2011;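 active means inhibition above its plate's cutoff, the mean of tested wells on that plate plus 3 SD, cut at about 29% in these data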;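 further: 0% = Melanotan II alone and 100% = Melanotan II plus saturating MCL0020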
Target sequence (P32245 whole entry, looked up): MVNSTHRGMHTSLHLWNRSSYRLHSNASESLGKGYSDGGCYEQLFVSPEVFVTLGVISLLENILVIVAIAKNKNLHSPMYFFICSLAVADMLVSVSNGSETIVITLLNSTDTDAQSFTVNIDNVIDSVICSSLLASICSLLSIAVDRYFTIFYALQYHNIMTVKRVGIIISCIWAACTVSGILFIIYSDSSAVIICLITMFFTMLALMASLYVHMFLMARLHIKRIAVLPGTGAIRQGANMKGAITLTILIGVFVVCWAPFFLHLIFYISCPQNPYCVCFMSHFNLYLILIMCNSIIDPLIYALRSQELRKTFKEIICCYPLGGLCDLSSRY
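Material: human MC4R-expressing U2OS cells. Probe or stimulus: Melanotan II challenge. Dosing: 6.5 µM single dose. Times: 30-min compound, 1-h challenge, 1-h detection, room temperature. Technique: TR-FRET with Eu-cAMP and labeled anti-cAMP, 671 nm. Replication: singlicate.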
TAAR1 ag – human TAAR1 agonists, primary screen, Fluo-8 calcium fluorescence, CHO RD-HGA16 cells; activation, % at 3 µM; vehicle wells 0%, saturating PEA agonist 100%; Trace amine-associated receptor 1 (Homo sapiens), Q96RJ0; 0.99% of 360,000 active;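 active means activation above the mean activation of all test compounds in the run plus 3 SD, cut at about 38% in these data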
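System: CHO RD-HGA16 cells carrying human TAAR1 plus Gα16; Incubation: 17-24 h seeding, 75 min 37 °C dye, 30 min RT; Measured by: Fluo-8 fluorescence, 5 s baseline then 140 s kinetic read; Control set: DMSO and PEA EC100; Replication: single well for each compound.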
MC4R barr agon – MC4R agonists recruiting beta-arrestin, primary screen, cell-based, luminescence, agonist arm of biased-ligand search; 0.98% of 360,000 active; activation, % at 8.9 µM; U2OS MC4R beta-arrestin complementation; percent of melanotan II response, DMSO zero; Melanocortin receptor 4 (Homo sapiens), P32245;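 active means activation above a per-plate cutoff, the mean activation of sample wells on that plate plus 3 SD, cut at about 8% in these data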
TAAR1 antag – human TAAR1 antagonists, primary screen, Fluo-8 calcium fluorescence, CHO RD-HGA16 cells. antagonist. inhibition, % at 3 µM. 1.5% of 360,000 active;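 active means inhibition above a per-plate cutoff, the mean inhibition of test compounds on that plate plus 3 SD, cut at about 49% in these data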;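 further: 0% = DMSO plus EC80 beta-PEA response and 100% = DMSO alone without agonist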
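Test system: RD-HGA16 CHO cells with stable hTAAR1 and Gα16 / Probe or stimulus: EC80 β-phenethylamine stimulus / Times: seeding 17-24 h prior, 75-min 37 °C, 30-min RT dye loading / Detection: Fluo-8 calcium-sensitive fluorescence / Read-out basis: % inhibition scaled between DMSO and EC80 PEA controls / Repeats: singlicate, one well per test compound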
Beta2AR ag CP1 – beta2AR agonists via receptor internalization, confirmation, cell-based, FAP fluorogen, flow cytometry, single point, cherry pick 1; shares compounds with Beta2AR agonist; Am2.2-beta2AR cells, FAP surface receptor; hits give low values; percent response (surface receptor), % at 10 µM; 25% of 1,100 active; AID 540358, 2011;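 active means surface receptor percent response at or below 58%, roughly 3 SD from nonfluorescent compounds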
FAP fluor counter – fluorescence artifact in beta-2AR agonist FAP counterscreen | shares compounds with Beta2AR agonist | Am2.2 cells, FAP fluorogen flow cytometry; hits give low values | calls only at 10 µM | 1,100 tested, under 10 active | AID 588765;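 active means percent response below a set limit in fluorescence channel 1 and below 50% in channel 8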
* hit, by the source's call; i = inactive; nt = no result given.

SMILES | m5-HT2A agonist | Beta2AR agonist | MC4R antag cAMP | TAAR1 ag | MC4R barr agon | TAAR1 antag | Beta2AR ag CP1 | FAP fluor counter
Cc1ccc(OCc2cc(C(=O)NCc3cc(F)ccc3C)no2)cn1 | 2.8 | -11.0 | 0.9 | 20.3 | -1.0 | -1.0 | 75.2 | i
CC(C)Cc1nc2sc3c(NCc4ccco4)ncnc3c2c2c1COC(C)(C)C2 | -0.7 | 65.1* | 5.1 | -3.4 | 4.9 | 2.3 | 27.6* | i
C/C=C(/C(=C/C)c1ccc(O)cc1)c1ccc(O)cc1 | -1.6 | -14.6 | -0.5 | -0.2 | 7.4 | 14.1 | 108.3 | i
Cc1cc(C(=O)COC(=O)CNS(=O)(=O)c2ccc3ccccc3c2)c(C)n1-c1ccccc1 | -2.8 | 46.9* | 13.2 | 1.3 | -1.7 | 3.1 | 98.0 | i
CCC(NC(=O)c1cc(COc2ccc(OC)cc2Cl)on1)c1ccncc1 (configuration not stated) | 1.2 | 13.7 | -0.9 | 14.9 | -0.2 | -10.0 | nt | nt
O=C(NNC(=O)c1ccccc1OCc1ccccc1)c1ccccc1F | -2.9 | -3.2 | -3.8 | 4.5 | -0.5 | 7.1 | nt | nt
COC(CNC(=O)CCc1c(C)nc2c(-c3ccc(F)cc3)c(C)nn2c1C)OC | 7.3 | -9.9 | 11.7 | 8.2 | 1.6 | -20.6 | nt | nt
CCC(NC(=O)c1cc(COc2ccc(C)nc2)on1)c1ccc(C)cc1 (configuration not stated) | 4.4 | -2.6 | 1.9 | 49.2* | -1.2 | 8.1 | 127.5 | i
CCOc1cc(C=NNC(=O)N(c2ccccc2)c2ccccc2)ccc1O | 6.8 | nt | nt | nt | nt | nt | nt | nt
O=C(c1cc2c(=O)n3ccccc3nc2s1)N1CCN(Cc2ccc3c(c2)OCO3)CC1 | -3.9 | 74.2* | -0.4 | 4.4 | -1.5 | -21.2 | 24.0* | i
COc1ccc(C(C)NCCC(c2ccc(OC(C)C)cc2)c2ccccc2OC)cc1 (configuration not stated) | -0.7 | 22.9 | 0.4 | 44.4* | 19.7* | 7.7 | 95.6 | i
O=C(COc1ccc(S(=O)(=O)N2CCOCC2)cc1)Nc1ccc(Br)cc1 | -8.1 | -1.4 | 10.8 | 11.2 | 0.2 | 43.5 | 102.4 | i
CCN(CC)C(=O)COc1coc(CN2CCN(c3ccccc3F)CC2)cc1=O | 5.7 | 3.7 | 5.2 | 3.2 | -1.2 | -9.5 | nt | nt
CCOc1ccc(NC(=O)Nc2ccc3c(c2)nnn3C)cc1 | -2.0 | 59.9* | 8.1 | 5.9 | 0.6 | -1.7 | 101.3 | i
COc1ccc(C(C(=O)NCC2CCCO2)N(Cc2ccco2)C(=O)c2snc(C(N)=O)c2N)cc1OC (configuration not stated) | -4.1 | 3.7 | 4.8 | 9.8 | -1.9 | 24.2 | nt | nt
Cc1cc(=O)oc2cc(OCC(=O)N3CCN(C(=O)C4COc5ccccc5O4)CC3)ccc12 (configuration not stated) | 2.3 | -0.4 | 6.5 | 7.3 | 0.4 | 16.5 | nt | nt
CN(CC(=O)N1CCN(c2ncccn2)CC1)S(=O)(=O)c1ccc(Cl)cc1 | 4.8 | 111.7* | 9.3 | -0.3 | -1.0 | -2.4 | 27.7* | i
CCCNc1nc(-c2ccccc2)c(C(=O)OCC)cc1C#N | -3.4 | 50.4* | -19.1 | 5.5 | 2.1 | -2.5 | 103.3 | i
O=C(CN(c1ccccc1F)S(=O)(=O)c1ccccc1)NC1CCCCCC1 | -4.7 | 53.4* | 3.3 | nt | 0.1 | nt | 106.8 | i
CCCCc1c(-c2ccccc2OC)ncn1Cc1cc(F)ccc1F | nt | nt | nt | 4.1 | nt | 12.9 | nt | nt
